Measurements taken from publication PMC10370593 (Chemical Science, 2023).
Entries after “also recorded” stand apart in the source; their conditions may differ.

Columns and labels:
CD44 gene = assay: Relative gene expression in Notch1 silenced MDA-MB-231 by real-time PCR; type: cell-based, human; conditions: MDA-MB-231, 72 h, RT-PCR; AB36_siRNA MR 50, metformin 200 μM; mean of n = 3
CD24 gene = assay: as above; type: cell-based, human; conditions: MDA-MB-231, 72 h, RT-PCR; AB36_siRNA MR 50, metformin 200 μM; mean of n = 3
MDA-MB-231 cells [1] = assay: MTT cytotoxicity for IC50 and combination index; type: cell-based; conditions: Homo sapiens, MDA-MB-231, 72 h
How it was run: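 MTT viability assay in MDA-MB-231 cells at 72 h. The IC50 of the test compound came from a dose range analysed in CompuSyn. For the combination, five test compound doses (200–450 μM) were paired with a fixed dose of lipopeptide–Notch1 siRNA complex. Combination index was derived by the Chou–Talalay method. Data are mean ± SEM, n = 3.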

MMP-2 gene = assay: Relative gene expression in Notch1 silenced MDA-MB-231 by real-time PCR; type: cell-based, human; conditions: MDA-MB-231, 72 h, RT-PCR; AB36_siRNA MR 50, metformin 200 μM; mean of n = 3
Erk1 gene = assay: Gene silencing by real-time PCR; type: cell-based, human; conditions: mean ± SEM of three
Erk2 gene = assay: Gene silencing by real-time PCR; type: cell-based, human; conditions: 72 h, MDA-MB-231, MR50, RT-PCR, mean ± SEM of three
Notch1 gene = assay: Gene silencing by real-time PCR; type: cell-based, human; conditions: 72 h, MDA-MB-231, MR50 (1.25 μM lipopeptide, 25 nM Notch1 siRNA), RT-PCR, mean ± SEM of three
MDA-MB-231 cells [2] = assay: Uptake studies by ApoTome microscopy; type: cell-based, human; conditions: MR 50, 6 h incubation at 37 °C
MDA-MB-231 cells [3] = assay: Cellular uptake by flow cytometry; type: cell-based, human; conditions: DY-547 labelled siRNA, MR 50, 1 h incubation
How it was run: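 MDA-MB-231 cells were incubated 1 h with complexes of FAM-labelled lipopeptide (1.25 μM) and DY-547-labelled siRNA (25 nM), MR 50. Complexes were pre-formed by mixing and resting 30 min at room temperature. Uptake was read by flow cytometry in the FITC and PE channels, with single-label complexes used for compensation. Samples were run in duplicate; values are mean ± SEM of two replicates.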

Notch1 protein = assay: Immunostaining of Notch1 protein; type: cell-based, human; conditions: MDA-MB-231, 72 h, MR50, TRITC signal versus untreated vehicle
How it was run: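 MDA-MB-231 cells were seeded at 14000 per well on etched coverslips and left overnight. They were then transfected with unlabelled lipopeptide (1.25 μM) complexed to Notch1-silencing siRNA (25 nM), MR 50, for 72 h. Untreated cells served as vehicle. Notch1 was detected by immunofluorescence.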

trypsin = assay: Protease stability of lipopeptides; type: in vitro ADME; conditions: 0.1 μg trypsin, protocol of ref. 14
HUVEC = assay: Cellular uptake by flow cytometry; type: cell-based, human; conditions: DY-547 labelled siRNA, MR 50, 1 h incubation, hard to transfect primary cells, two replicates
[4] = 48 h, MDA-MB-231, MR50 (1.25 μM lipopeptide, 25 nM Erk1/2 siRNA), RT-PCR

Compound | Knockdown percentage, Erk1 (Erk1 gene; [4]) [%] | Knockdown percentage, Erk1 (Erk1 gene; 72 h, MDA-MB-231, MR50, RT-PCR) [%] | Knockdown percentage, Erk2 (Erk2 gene) [%] | Knockdown percentage, Notch1 (Notch1 gene) [%] | also measured
CN(C)C(=N)N=C(N)N [metformin] | – | – | – | – | relative expression of the CD44 gene (CD44 gene): did not show any changes; relative expression of the CD24 gene (CD24 gene): did not show any changes; IC50 (MDA-MB-231 cells [1]): 374 µM; relative expression of the MMP-2 gene (MMP-2 gene): did not show any changes
FAM-^γAbu-Arg- Lys-N^ε(stearyl)-Arg-Sar-Arg-Gpn-Arg- Lys-N^ε(stearyl)-Arg-Sar-Arg-NH2 [AB32] | 51.6 ± 7.4 | 70.6 ± 2.3 | 60.3 ± 3.2 | 73.1 ± 2.8 | –
FAM-γAbu-Arg- C^α-Octylgly -Arg-Sar-Arg-Gly-Arg- Lys-N^ε(D-alpha-Tocopherol succinyl)-Arg-Sar-Arg-NH2 [AB18] | 62.6 ± 12.5 | 89.1 ± 6.3 | 85.9 ± 16.7 | 90.8 ± 3.06 | cytosolic distribution of siRNA compared with HiPerFect (MDA-MB-231 cells [2]): higher levels of cytosolic distribution of siRNA; siRNA internalization (ranking among designed lipopeptides) (MDA-MB-231 cells [3]): highest siRNA internalization; also recorded: highest level of siRNA; siRNA internalization relative to HiPerFect_siRNA (MDA-MB-231 cells [3]; two replicates): 1.79 times
FAM-γAbu-Arg-C^α-Octylgly-Arg-Sar-Arg-Gly-Arg-Lys-N^ε(1-Adamantyl)-Arg-Sar-Arg-NH2 [AB29] | 52.6 ± 10.2 | 58.8 ± 10.9 | 59.8 ± 7.2 | 50.5 ± 7.7 | siRNA internalization (ranking among designed lipopeptides) (MDA-MB-231 cells [3]): much lower efficiency; also recorded: lowest amount of siRNA
FAM-γAbu-Arg- Lys-N^ε(1-Pyrenebutyryl)-Arg-Sar-Arg-Gly-Arg- Lys-N^ε(1-Pyrenebutyryl)-Arg-Sar-Arg-NH2 [AB17] | 67.9 ± 7.6 | 85.9 ± 8.8 | 75.8 ± 5.1 | 82.5 ± 5.6 | –
PEG9-Arg- C^α-Octylgly -Arg-Sar-Arg-Gly-Arg-Lys- N^ε(D-alpha-Tocopherol succinyl)-Arg-Sar-Arg-NH2 [AB36] | – | – | – | – | Notch1 protein expression by immunofluorescence (Notch1 protein): significantly lowered; time at which degradation by trypsin starts (trypsin): 1 to 3 h; time at which lipopeptide is completely degraded by trypsin (trypsin): 6 h; cellular internalization of siRNA relative to HiPerFect (HUVEC): 1.53 times
c[-Arg-^DHis-Arg-^DHis-Arg-Lys{Lys(linoleyl)2}-Arg-^DHis-Arg-^DHis-Arg-Glu-]-Lys(FAM)-NH2 (head to tail) [Peptide 6, reference compound] | 31.2 ± 2.2 | 78.1 ± 2.0 | 71.6 ± 9.4 | 80.9 ± 1.6 | –
